Consider three molecules from ChEMBL document CHEMBL3085769, “Synthesis and evaluation of a (18)F-labeled diarylpyrazole glycoconjugate for the imaging of NTS1-positive tumors” (J Med Chem, 2013).

The source made the active and inactive calls. No cut-off for these calls is given here.

The nature of data set [1]: Metabolic stability in blood of athymic nude mouse transfected with human HT-29 cells at 4 to 8 MBq, iv after 10 mins by radio-HPLC analysis. The format is ADME, organism-based. Conditions: read-out: Stability. In outline:
(§1)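 Blood samples were taken from HT29 xenografted nude mice at 10 and 30 min post-injection. Intact tracer was quantified by radio-HPLC. Radiochemical purity of the injected tracer was above 99% by radio-HPLC.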

For data set [2], the system named is Nucleic Acid. Kind of data set: Ratio of drug uptake in tumor to blood of athymic nude mouse xenografted with human HT-29 cells at 4 to 8 MBq, iv after 10 to 60 mins by gamma-counting analysis. Type of data set: ADME, organism-based. To be noted: tumour. In a few lines: (§2)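 [18F]-labelled tracer (radiochemical purity >99% by radio-HPLC) injected into nude mice bearing HT29 xenografts with 7–10 mm tumour diameter. Organ and tumour uptake were measured as % ID/g at 10, 30 and 60 min post-injection. Tumour-to-organ ratios were derived from these values and reported as mean ± SD of two animals.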
For orientation: In xenograft studies the graft and the host belong to different species.

Another data set concerns Blood. Kind of data set: Drug uptake in blood of athymic nude mouse transfected with human HT-29 cells at 4 to 8 MBq, iv after 10 to 60 mins by gamma-counting analysis. The format is ADME, organism-based. Conditions: in vivo. In a few lines:
(§3)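 Biodistribution in nude mice carrying HT29 xenografts with 7–10 mm tumor diameter. Tissues were sampled at 10, 30 and 60 min post-injection. Uptake is expressed as % ID/g, and tumor-to-organ ratios were also calculated. Values are mean ± SD from two animals.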

Data set [3] relates to Tumour. Kind of data set: Drug uptake in tumor of athymic nude mouse xenografted with human HT-29 cells at 4 to 8 MBq, iv after 60 mins by gamma-counting analysis. The format is ADME, organism-based, Neoplasm. To be noted: in vivo, 1 h. In a few lines: as §3
The test system of a further data set is Kidney. Kind of data set: Drug uptake in kidney of athymic nude mouse xenografted with human HT-29 cells at 4 to 8 MBq, iv after 10 to 60 mins by gamma-counting analysis. To be noted: in vivo. Type of data set: ADME, organism-based. In a few lines: as §3
A short description of data set [4]: Octanol-water partition coefficient, log D of the compound at pH 7.4 by gamma-counting analysis. Type of data set: physicochemical.
A further data set concerns Brain. Kind of data set: Drug uptake in Sprague-Dawley rat brain by autoradiography. The format is ADME, tissue-based. Conditions: in vivo.
In data set [5] the test system is Tumour. Kind of data set: Drug uptake in tumor of athymic nude mouse transfected with human HT-29 cells at 1 to 3 MBq, iv after 45 to 65 mins by PET imaging analysis in presence of SR142948A. Type of data set: ADME, organism-based, Neoplasm. To be noted: in vivo. In outline:
(§4)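 Small-animal PET of HT29 xenografted nude mice (tumor diameter 7–10 mm), with images taken 45–65 min post-injection. Tumor uptake was quantified by μPET as % ID/g. For blocking, 3 mg/kg of the […] NTS1 ligand SR142948A was co-injected with the tracer. Values are mean ± SEM from 4 animals.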

The test system of another data set is Serum. Description: Metabolic stability in human serum after 5 to 180 mins by radio-HPLC analysis. Type of data set: ADME, cell-free.
Data set [6] concerns Tumour. Description: Drug uptake in tumor of athymic nude mouse xenografted with human HT-29 cells at 4 to 8 MBq, iv after 10 mins by gamma-counting analysis. The format is ADME, organism-based, Neoplasm. To be noted: in vivo. In outline:
as §3

In a further data set the test system is Liver. Kind of data set: Drug uptake in liver of athymic nude mouse transfected with human HT-29 cells at 4 to 8 MBq, iv after 10 to 60 mins by gamma-counting analysis. To be noted: in vivo. The format is ADME, organism-based. In outline: as §3
Data set [7] can be described thus: Metabolic stability in blood of athymic nude mouse xenografted with human HT-29 cells at 4 to 8 MBq, iv after 30 mins by radio-HPLC analysis. The format is ADME, organism-based. To be noted: read-out: Stability. In outline: as §1
Data set [8] relates to Nucleic Acid. Kind of data set: Ratio of drug uptake in tumor to kidney of athymic nude mouse transfected with human HT-29 cells at 4 to 8 MBq, iv after 60 mins by gamma-counting analysis. Type of data set: ADME, organism-based. Conditions: in vivo, 1 h. In a few lines: as §2
Data set [9] concerns Tumour. Description: Drug uptake in tumor of athymic nude mouse transfected with human HT-29 cells at 1 to 3 MBq, iv after 45 to 65 mins by PET imaging analysis. The format is ADME, organism-based, Neoplasm. Conditions: in vivo. In outline:
as §4

Data set [10] deals with Neurotensin receptor type 1 (Rattus norvegicus) (UniProt P20789). Description: Binding affinity to NTS1 receptor in Sprague-Dawley rat brain at 10 MBq after 60 mins by autoradiography in presence of H-Arg-Arg-Pro-N-h-Tyr-Ile-Leu-OH. To be noted: 10 M, tested as the 18F-labelled form.
Sequence of Neurotensin receptor type 1 (Rattus norvegicus) (P20789 whole entry): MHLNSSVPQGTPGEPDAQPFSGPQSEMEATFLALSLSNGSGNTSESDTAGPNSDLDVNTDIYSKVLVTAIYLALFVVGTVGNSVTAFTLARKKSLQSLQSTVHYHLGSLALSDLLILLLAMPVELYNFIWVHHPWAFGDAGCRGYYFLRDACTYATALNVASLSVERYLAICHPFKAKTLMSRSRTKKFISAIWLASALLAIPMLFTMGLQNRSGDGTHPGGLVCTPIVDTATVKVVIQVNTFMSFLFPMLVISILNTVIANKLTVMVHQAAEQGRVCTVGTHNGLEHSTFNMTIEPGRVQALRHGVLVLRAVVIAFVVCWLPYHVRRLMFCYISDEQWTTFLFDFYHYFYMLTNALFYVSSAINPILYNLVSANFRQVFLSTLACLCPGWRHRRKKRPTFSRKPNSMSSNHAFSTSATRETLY
The target in data set [11] is Neurotensin receptor type 2 (Homo sapiens, UniProt O95665). Description: Displacement of [3H]NT(8 to 13) from human NTS2 receptor expressed in HEK293 cells. Type of data set: cell-based. (In a radioligand displacement assay an active substance lowers the binding of a labelled ligand.)
Sequence of Neurotensin receptor type 2 (O95665 whole entry): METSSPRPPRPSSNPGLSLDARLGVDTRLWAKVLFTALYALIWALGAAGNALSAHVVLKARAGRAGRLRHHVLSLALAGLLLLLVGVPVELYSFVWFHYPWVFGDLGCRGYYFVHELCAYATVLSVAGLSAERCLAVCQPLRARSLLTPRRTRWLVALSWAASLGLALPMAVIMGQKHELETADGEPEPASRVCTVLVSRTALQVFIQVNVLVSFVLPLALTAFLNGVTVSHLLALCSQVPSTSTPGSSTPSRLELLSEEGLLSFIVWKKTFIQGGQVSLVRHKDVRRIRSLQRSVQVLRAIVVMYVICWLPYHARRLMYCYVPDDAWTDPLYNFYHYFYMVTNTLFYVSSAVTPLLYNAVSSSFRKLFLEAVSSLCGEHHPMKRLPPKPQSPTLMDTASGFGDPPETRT
Data set [12] deals with T1, Neurotensin receptor type 2 (Rattus norvegicus) (UniProt Q63384).
T1 sequence (whole entry): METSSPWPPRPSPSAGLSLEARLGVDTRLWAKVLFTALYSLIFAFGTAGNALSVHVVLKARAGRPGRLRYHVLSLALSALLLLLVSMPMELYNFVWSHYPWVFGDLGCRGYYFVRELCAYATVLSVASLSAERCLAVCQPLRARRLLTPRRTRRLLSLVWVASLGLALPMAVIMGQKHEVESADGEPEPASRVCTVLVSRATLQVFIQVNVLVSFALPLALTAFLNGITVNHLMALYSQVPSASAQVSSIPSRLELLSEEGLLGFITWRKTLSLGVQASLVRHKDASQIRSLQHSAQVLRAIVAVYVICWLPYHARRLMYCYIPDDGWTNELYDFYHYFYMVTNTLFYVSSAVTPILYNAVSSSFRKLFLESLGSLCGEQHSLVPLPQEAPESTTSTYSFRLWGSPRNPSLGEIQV
Description: Binding affinity to NTS2 receptor in Sprague-Dawley rat brain cortex at 10 MBq after 60 mins by autoradiography in presence of H-Arg-Arg-Pro-N-h-Tyr-Ile-Leu-OH. To be noted: 10 M, tested as the 18F-labelled form.

The target in data set [13] is Neurotensin receptor type 1 (Homo sapiens, UniProt P30989). Kind of data set: Displacement of [3H]neurotensin from human NTS1 receptor expressed in CHO cells. The format is cell-based.
Sequence of Neurotensin receptor type 1 (P30989 whole entry): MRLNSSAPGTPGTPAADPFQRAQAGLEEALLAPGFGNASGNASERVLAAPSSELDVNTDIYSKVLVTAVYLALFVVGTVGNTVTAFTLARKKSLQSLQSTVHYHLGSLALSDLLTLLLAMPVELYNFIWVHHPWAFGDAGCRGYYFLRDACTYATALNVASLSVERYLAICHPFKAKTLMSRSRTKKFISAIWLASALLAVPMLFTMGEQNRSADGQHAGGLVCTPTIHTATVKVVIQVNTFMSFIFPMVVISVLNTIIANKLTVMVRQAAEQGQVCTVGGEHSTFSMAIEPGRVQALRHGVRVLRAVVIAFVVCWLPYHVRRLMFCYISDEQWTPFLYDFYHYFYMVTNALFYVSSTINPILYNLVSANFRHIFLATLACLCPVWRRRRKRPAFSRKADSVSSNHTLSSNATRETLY
The target in data set [14] is Neurotensin receptor type 1 (Rattus norvegicus) (UniProt P20789). Description: Binding affinity to NTS1 receptor in Sprague-Dawley rat brain at 10 MBq after 60 mins by autoradiography in presence of neurotensin. Conditions: 10 M, tested as the 18F-labelled form.
For data set [15] the target is unchanged. Kind of data set: Binding affinity to NTS1 receptor in Sprague-Dawley rat brain at 10 MBq after 60 mins by autoradiography. To be noted: 10 M, tested as the 18F-labelled form.

Turning to `COc1cccc(OC)c1-c1cc(C(=O)NC2(C(=O)O)C3CC4CC(C3)CC2C4)nn1-c1ccc(C(=O)N(C)CCCN(C)CCCCc2cn([C@@H]3O[C@H](CO)[C@@H](O)[C@H](O)[C@H]3[18F])nn2)cc1C(C)C` (some centres not stated), in data set [1], the remaining at 10 min was above 98%. In addition, the Ratio in the data set with Nucleic Acid [2] came out at 0.3; with Nucleic Acid [8] it was 8. The Drug uptake entry with Blood is recorded as “Not Active”; in the data set on Tumour [3] it was 0.74 % ID/g; with Kidney, “Active”; in the data set with Brain, “Not Active”; in the data set on Tumour [5] it was “Not Active”; in the data set on Tumour [6], 0.84 % ID/g. Besides, the Drug uptake result in the data set with Liver is “Not Active”; with Tumour [9] it was “Active”. The logD in [4] was -0.24. Further, the Stability entry in the data set on Serum is “Stable”. Besides, in [7], the remaining at 0.5 h was above 98%.

`COc1cccc(OC)c1-c1cc(C(=O)NC2(C(=O)O)C3CC4CC(C3)CC2C4)nn1-c1ccc(C(=O)N(C)CCCN(C)CCCCc2cn([C@@H]3O[C@H](CO)[C@@H](O)[C@H](O)[C@H]3F)nn2)cc1C(C)C` (some centres not stated): the outcome in data set [10], in data set [12], in data set [14] and in data set [15] was Active. Further, the results for the Ki in data set [11] and in [13] were 69 nM and 0.98 nM, respectively.

Take `COc1cccc(OC)c1-c1cc(C(=O)NC2(C(=O)O)C3CC4CC(C3)CC2C4)nn1-c1ccc(C(=O)N(C)CCCN(C)C)cc1C(C)C` (configuration not stated): the Ki amounted to 74 nM in [11] and 1 nM in data set [13].

What is called logD is lipophilicity at a set pH, counting ionised and neutral species. The low end stands for a more hydrophilic compound, the high end for a more lipophilic compound. A word on the Ki: it is a dissociation constant, usually derived from enzyme kinetics or from competition with a known ligand. Lower therefore signals tighter binding.
